Cl transport mod – KCC2 cotransporter modulators, thallium flux, primary screen, cell-based, HEK293 KCC2, FluoZin-2 fluorescence, MLSMR; hit rate 2.2% among 190,000; B-score of Tl+ flux slope (higher = more flux/activation; lower = inhibition) at 10 µM; Solute carrier family 12 member 5 (Homo sapiens), Q9H2X9; KCC2 cells, thallium flux FluoZin-2 fluorescence;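 active = thallium flux slope and its plate-corrected score both differing from the plate sample mean at a set confidence after two filtering rounds, in either direction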;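 also: slope of fluorescence scaled to starting intensity during 10 to 20 s after thallium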
KCNQ1 inh – inhibitors of human KCNQ1 channel, primary screen, cell-based, thallium flux, high-throughput | Potassium voltage-gated channel subfamily KQT member 1 (Homo sapiens), P51787 | CHO-K1 KCNQ1, FluxOR thallium flux fluorescence; stronger effect = higher value | B-score at 10 µM | hit rate 1.3% among 310,000 | AID 2642, 2010;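 active = compounds whose thallium flux B-score, printed positive for inhibition, exceeds three library SD while starting fluorescence stays within three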;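 also: channel opened by potassium depolarization with thallium stimulus after 20 min compound exposure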
hERG rescue – hERG rescue from dofetilide block, primary screen, cell-based, CHO-hERG, FluxOR thallium flux, dofetilide IC70. dofetilide IC70 present. AID 1511, 2009. Voltage-gated inwardly rectifying potassium channel KCNH2 (Homo sapiens), Q12809. activation (rescue from dofetilide block), less the hit threshold, % at 10 µM. hit rate 0.51% among 310,000;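 active = activation above the mean of controls blocked by dofetilide plus 5 SD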;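 also: thallium influx through hERG after potassium depolarization seen as dye fluorescence rise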
KCNK3 inh – human KCNK3 channel inhibitors, primary screen, CHO cells, FluxOR thallium flux, B-score; B-score at 10 µM; AID 602410, 2012; FluxOR fluorescence; stronger effect = lower value; Potassium channel subfamily K member 3 (Homo sapiens), O14649; hit rate 0.84% among 340,000;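 active = B-score under library mean minus 4 SD, starting fluorescence ratio at most library mean plus 5 SD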;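 also: more negative B-score means stronger inhibition of thallium flux through KCNK3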
Target sequence (O14649 whole entry, looked up): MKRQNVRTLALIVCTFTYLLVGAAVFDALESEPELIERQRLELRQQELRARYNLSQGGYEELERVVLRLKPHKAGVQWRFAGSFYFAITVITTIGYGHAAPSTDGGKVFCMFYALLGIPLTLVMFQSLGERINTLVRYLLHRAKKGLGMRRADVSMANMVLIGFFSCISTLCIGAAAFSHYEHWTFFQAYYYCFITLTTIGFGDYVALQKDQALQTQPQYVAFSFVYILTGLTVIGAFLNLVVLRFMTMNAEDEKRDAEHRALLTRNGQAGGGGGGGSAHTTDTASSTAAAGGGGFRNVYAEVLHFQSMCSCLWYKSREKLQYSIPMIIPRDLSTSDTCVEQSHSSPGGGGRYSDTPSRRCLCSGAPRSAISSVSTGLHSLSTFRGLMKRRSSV
KCNQ1 act – potentiators or activators of KCNQ1 channel, primary screen, cell-based, thallium flux, high-throughput | Potassium voltage-gated channel subfamily KQT member 1 (Homo sapiens), P51787 | CHO-K1 KCNQ1, thallium flux FluxOR fluorescence; stronger effect = higher value | B-score at 10 µM | hit rate 0.35% among 310,000 | AID 2648, 2010;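 active = fluorescence ratio B-score, a plate-corrected score, at least three library SD, with initial intensity B-score within 5 SD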
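Medium – assay buffer, equal DMSO in all wells · Material – CHO-K1 cell line with stable KCNQ1 potassium channel expression · Signal – kinetic FluxOR thallium fluorescence, 10-s 1-Hz baseline, 110-s post-stimulus read · Compound – single concentration per compound, DMSO matched to controls · Schedule – 37 °C overnight plating, 90-min dark dye load, 20-min compound pretreatment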
KCNK9 inh – KCNK9 potassium channel inhibitors, primary screen, HEK293 cells, thallium flux. FluxOR thallium flux fluorescence; stronger effect = lower value. B-score at 10 µM. hit rate 1.2% among 310,000;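 active = ratio B-score over 3 SD below the library mean, with starting fluorescence within 5 SD of its mean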;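 also: negative B-score means less thallium flux so channel inhibition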
Target sequence (Q9NPC2 whole entry, looked up): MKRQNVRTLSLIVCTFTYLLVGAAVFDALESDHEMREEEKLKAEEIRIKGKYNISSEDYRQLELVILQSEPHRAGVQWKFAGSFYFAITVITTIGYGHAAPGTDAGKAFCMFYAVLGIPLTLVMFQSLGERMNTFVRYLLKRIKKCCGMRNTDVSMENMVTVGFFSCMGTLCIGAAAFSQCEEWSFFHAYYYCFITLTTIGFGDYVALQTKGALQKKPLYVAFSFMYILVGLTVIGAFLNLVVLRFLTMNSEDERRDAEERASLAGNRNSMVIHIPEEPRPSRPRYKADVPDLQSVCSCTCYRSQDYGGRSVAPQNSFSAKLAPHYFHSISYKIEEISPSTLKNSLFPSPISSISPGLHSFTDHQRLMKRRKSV
KCC2 secondary – KCC2 modulators in sodium-free buffer, confirmation, cell-based, HEK293 KCC2, thallium flux, secondary assay | shares compounds with Cl transport mod | FluoZin2 fluorescence; stronger effect = higher value | normalised thallium flux (F/F0 slope) at 10 µM | hit rate 15% among 3,700 | AID 1713, 2009;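 active = thallium flux slope above the same plate's solvent-only control mean plus 3 SD; inconclusive = the two replicate wells disagree; inactive = no significant difference from solvent-only control wells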
KCC2 bumet counter – thallium flux persisting under bumetanide in KCC2 cells, confirmation, counter-screen for KCC2 modulator project, cell-based, HEK293 KCC2, FluoZin2, secondary assay 3; shares compounds with Cl transport mod; HEK293-KCC2 + bumetanide/ouabain; stronger effect = higher value; normalized thallium flux at 10 µM; hit rate 49% among 3,700;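 active = thallium entry rate above the same plate's blocked-transporter control wells by more than 3 SD; inconclusive = the two repeat wells disagree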;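 also: raw slope of fluorescence over initial fluorescence between 10 and 20 s after thallium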
KCC2 sec2 – KCC2 modulators without ouabain present, confirmation, cell-based, HEK293 KCC2, thallium flux, FluoZin2, secondary assay 2. hit rate 23% among 3,700. AID 1715, 2009. thallium flux FluoZin2 fluorescence; actives lie on both sides; F/F0 rise rate, 10–20 s post-thallium. shares compounds with Cl transport mod. normalized thallium flux at 10 µM;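 active = thallium flux slope more than 3 SD above or below the plate's solvent-only control mean, mostly below; inconclusive = the two repeat wells disagreed; inactive = no significant shift from solvent-only controls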;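 also: raw slope with 0.1% DMSO as baseline and bumetanide as block control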
HEK counter1 – thallium flux modulation in parental HEK cells, confirmation, counter-screen for KCC2 modulator project, cell-based, counterscreen 1 | HEK293 parental cells, thallium flux FluoZin2, ouabain; baseline-ratio fluorescence slope, 10–20 s after thallium | shares compounds with Cl transport mod | AID 1716, 2009 | thallium flux rate (normalised fluorescence) at 10 µM | hit rate 46% among 3,700;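 active = thallium flux rate significantly above the same plate's solvent-only control wells, beyond their mean plus 3 SD; inconclusive = the two replicate wells gave conflicting results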
KCC2 retest ouab – KCC2 inhibitors and activators, ouabain retest, confirmation, HEK-KCC2 cells; HEK293-KCC2, thallium flux FluoZin2 fluorescence; bidirectional: low = inhibitor, high = activator; shares compounds with Cl transport mod; hit rate 48% among 3,700; raw Tl+ flux slope (below DMSO = inhibition, above = activation) at 10 µM; AID 1717, 2009;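 active = thallium flux slope beyond 3 SD from same-plate DMSO control mean in most replicates, usually higher, sometimes lower; inconclusive = repeat tests gave conflicting results; inactive = no significant difference from controls in most replicates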;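 also: slope of initial-normalized fluorescence between seconds 10 and 20 after thallium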
HEK293 Tl flux2 – native HEK Tl+ uptake effects, second counter-screen – HEK cells, counterscreen 2, counter-screen for KCC2 modulator project, confirmation; shares compounds with Cl transport mod; HEK293 parental, thallium flux FluoZin-2 fluorescence slope; thallium flux slope at 10 µM; hit rate 33% among 3,700; AID 1718, 2009;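 active = thallium flux slope above the same plate's solvent-control mean plus 3 SD in both duplicate wells; inconclusive = duplicate wells that disagreed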;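 also: run without ouabain in cells lacking the KCC2 cotransporter; slope of fluorescence scaled to its starting value between 10 and 20 s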
The depositor's hits bear a star; i = inactive; ? = inconclusive; · = not tested or not shown. Most compounds without a hit are left out; they make up all but 4.1% or so of the library.

SMILES	Cl transport mod	KCNQ1 inh	hERG rescue	KCNK3 inh	KCNQ1 act	KCNK9 inh	KCC2 secondary	KCC2 bumet counter	KCC2 sec2	HEK counter1	KCC2 retest ouab	HEK293 Tl flux2
CC(C)CN(C(=O)COc1ccc(C(C)(C)C)cc1)C1CCS(=O)(=O)C1 (configuration not stated)	·	i	-8	i	i	i	·	·	·	·	·	·
COc1cccc(NC(=O)CSc2ccc3nnc(-c4ccccn4)n3n2)c1	·	i	-4	i	i	i	·	·	·	·	·	·
C=CCn1c(O)c(N=NC(=S)Nc2ccccc2F)c2cc(S(=O)(=O)N3CCOCC3)ccc21	64*	i	5.9*	i	10*	i	0.018*	0.05*	0.038	0.056*	0.049*	0.02*
C=CCNc1nc2ccccc2nc1NS(=O)(=O)c1ccc(OC)cc1	·	i	-7	i	i	i	·	·	·	·	·	·
O=C(Nc1nnc(-c2cccs2)o1)c1cc(-c2ccccc2)nc2ccccc12	68*	i	-21	i	i	i	0.016*	0.078*	0.037	0.043*	0.061*	0.015*
C/C(=N\NC(=O)c1c(Br)c(C)nn1C)c1cccc(NC(=O)C2CCC2)c1	-5.2*	i	-3	i	i	i	0.0055	0.0047	0.027	0.0071	0.017	0.0096
CCOc1ccc(NC(=O)c2ccccc2O)cc1	-1.3	i	-8	i	i	i	·	·	·	·	·	·
CC(C)N1CCOC1c1ccccc1 (configuration not stated)	·	·	·	i	·	·	·	·	·	·	·	·
O=C(CSCC(=O)Nc1ccccc1)N/N=C/c1c(O)ccc2ccccc12	-0.061	i	-16	i	i	i	·	·	·	·	·	·
Cc1cccc(S(=O)(=O)c2c(C)cc(C)[nH]c2=O)c1	·	i	-5	i	i	i	·	·	·	·	·	·
Cc1cccc(N=Nc2ccc(O)c3ncccc23)c1	15*	i	2	i	10*	i	0.01	0.034*	0.03	0.033*	0.049*	0.012*
CCOC(=O)c1c(NS(C)(=O)=O)sc2c1CCC(C)C2 (configuration not stated)	23*	i	1	i	8*	i	0.02*	0.059*	0.038	0.028*	0.052*	0.014*
Cc1cccc(C(=O)NC(=S)Nc2ccc(S(=O)(=O)N(C)c3ccccc3)cc2)c1	2.5*	i	-5	i	i	i	0.0083	0.014*	0.03	0.0077	0.026*	0.012*
CN(C)S(=O)(=O)c1ccc(C(=O)Nc2ccccc2C(=O)O)cc1	-4.1*	i	-9	i	i	i	0.0094	0.0055	0.029	0.0072	0.022	?
CCOC(=O)NNC(=S)Nc1c(C)n(C)n(-c2ccccc2)c1=O	-0.32	i	-15	i	i	i	·	·	·	·	·	·
COc1ccc(-c2cc(C(=O)OCC(=O)c3c(N)n(C)c(=O)n(C)c3=O)c3ccccc3n2)cc1	-4.8*	i	-20	i	i	i	0.0087	0.0058	0.029	0.0071	0.021	?
CCOC(=O)c1c(NC(=O)CC2SC(N)=NC2=O)sc2c1CCCC2 (configuration not stated)	-3.8*	i	-14	i	i	i	0.0066	0.0047	0.03	?	0.019	0.0098
CCOC(=O)c1ccc(-c2ccc3c(=O)c4ccccc4n(C)c3c2)cc1F	·	i	-10	i	i	i	·	·	·	·	·	·
COC(=O)CSc1ccnc2cc(Cl)ccc12	-3.2*	i	-6	i	i	i	0.0096	?	0.034	0.0034	0.018	0.012
O=C(Nn1c(O)c(C=C2N=c3ccccc3=N2)sc1=S)c1ccccc1	-3.5*	i	-5	i	i	i	0.0069	0.0045	0.022*	0.0075	0.013*	0.01
COc1ccc(-c2cc(CNC(=O)CN(C)Cc3ccccc3)on2)cc1	·	i	-7	i	i	i	0.0058	0.0049	0.024*	0.0068	0.013*	0.0094
Cc1ccc(Nc2nc3ccccc3c(=O)s2)cc1	14*	i	-12	i	i	i	0.011*	0.031*	0.031	0.013*	0.034*	0.011*
COc1ccc(NC(=S)NC(=O)c2csnn2)cc1	138*	i	16*	i	24*	i	0.089*	0.11*	0.12*	0.13*	0.12*	0.12*
C=C1c2cc3c(cc2NC(=S)N1Cc1ccccc1)OCO3	53*	i	-9	i	i	i	0.016*	0.099*	0.032	0.035*	0.047*	0.016*
C=CCN1CCc2cc(O)c(O)cc2C(c2ccccc2)C1 (configuration not stated)	·	·	·	i	·	·	·	·	·	·	·	·
CN(CC(=O)N1CC(=O)N(CCc2ccccc2)C(=O)C1)S(=O)(=O)c1cccc2nsnc12	-4*	i	-13	i	i	i	0.0058	0.0056*	?	0.0085	?	0.012
O=C(O)CCSc1ncnc2sc(-c3ccccc3)cc12	51*	i	6.6*	i	14*	i	?	0.056*	0.043*	0.056*	0.055*	0.033*

High-throughput results deposited in PubChem BioAssay by several laboratories.
